Measurements published in ChEMBL document CHEMBL1139574, “Synthesis and biological evaluation of novel bisphosphonates with dual activities on bone in vitro” (2005).

Key:
Format in all cases: functional
[1] = species: Rattus norvegicus; test: Proliferative activity on the of rat calvaria osteoblasts at concentration of 10e-5 M
Summary of the method: (§1)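 SD rat calvarial osteoblasts plated at 2 × 10⁴ cells/well and exposed to a range of bisphosphonate concentrations for 72 h. Proliferation read by MTT, absorbance at 492 nm. Proliferative ratio (%) = (treated − control)/control × 100. Mean ± SE, n = 3.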

[2] = species: Rattus norvegicus; test: Proliferative activity on the of rat calvaria osteoblasts at concentration of 10e-6 M; summary of the method: as §1
[3] = species: Rattus norvegicus; test: Proliferative activity on the of rat calvaria osteoblasts at concentration of 10e-7 M; summary of the method: as §1
[4] = species: Rattus norvegicus; test: Proliferative activity on the of rat calvaria osteoblasts at concentration of 10e-8 M; summary of the method: as §1
[5] = Inhibitory ratio of osteoclast precursor cells at concentration of 10e-7 M by staining with tartrate-resistant acid […]
Summary of the method: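 Osteoclast precursor cells plated at 5 × 10⁴ cells/well and cultured 8 days with or without bisphosphonate at 10^-7 M. Cells then TRAP-stained, and positive cells with three or more nuclei counted. Inhibitory ratio (%) = (control count − treated count)/control count × 100. Mean ± SE, n = 5.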

[6] = Inhibitory activity of bone gamma-carboxyglutamate (gla) protein (osteocalcin) was determined at concentration of 10e-6 M in cell lysates
Summary of the method: (§2)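 Newborn Sprague-Dawley rat calvarial osteoblast-enriched cultures seeded at 5 × 10³ cells/well and treated for 72 h. Osteocalcin measured in cell lysates by radioimmunoassay. Normalized to viable cell number from MTT. Mean ± SE, n = 5.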

[7] = Inhibitory activity of bone gamma-carboxyglutamate (gla) protein (osteocalcin) was determined at concentration of 10e-7 M in cell lysates; summary of the method: as §2
[8] = Inhibitory activity of bone gamma-carboxyglutamate (gla) protein (osteocalcin) was determined at concentration of 10e-8 M in cell lysates; summary of the method: as §2
[9] = Inhibitory activity of bone gamma-carboxyglutamate (gla) protein (osteocalcin) was determined at concentration of 10e-9 M in cell lysates; summary of the method: as §2
[10] = molecular target: T1, Alkaline phosphatase, tissue-nonspecific isozyme (Rattus norvegicus) (UniProt P08289); test: Inhibitory activity of Alkaline phosphatase was determined at concentration of 10e-6 M using p-nitrophenylphosphate as the substrate
T1 sequence (whole entry): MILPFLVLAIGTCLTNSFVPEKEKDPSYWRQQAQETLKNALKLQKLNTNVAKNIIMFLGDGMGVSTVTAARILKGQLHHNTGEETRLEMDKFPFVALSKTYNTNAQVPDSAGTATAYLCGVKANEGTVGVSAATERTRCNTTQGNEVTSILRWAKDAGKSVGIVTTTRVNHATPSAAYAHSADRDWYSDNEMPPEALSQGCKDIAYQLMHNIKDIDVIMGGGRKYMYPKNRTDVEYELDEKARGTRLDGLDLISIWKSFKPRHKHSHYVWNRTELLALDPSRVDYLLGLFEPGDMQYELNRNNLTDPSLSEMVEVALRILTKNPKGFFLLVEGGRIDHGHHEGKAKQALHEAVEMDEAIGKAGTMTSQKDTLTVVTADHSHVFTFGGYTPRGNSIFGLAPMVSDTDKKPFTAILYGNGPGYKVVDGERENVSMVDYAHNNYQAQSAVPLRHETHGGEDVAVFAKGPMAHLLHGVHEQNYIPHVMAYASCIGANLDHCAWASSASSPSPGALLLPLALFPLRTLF
Summary of the method: (§3)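 Primary osteoblast-enriched cells from newborn Sprague-Dawley rat calvaria, cultured in DMEM at 37 °C under 5% CO2. Seeded at 5 × 10³ cells/well and exposed to test agent for 72 h. Alkaline phosphatase activity measured with p-nitrophenylphosphate substrate. Values normalized to viable cell number from the MTT assay. Mean ± SE, n = 5.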

[11] = molecular target: T1, Alkaline phosphatase, tissue-nonspecific isozyme (Rattus norvegicus); test: Inhibitory activity of Alkaline phosphatase was determined at concentration of 10e-7 M using p-nitrophenylphosphate as the substrate; summary of the method: as §3
[12] = molecular target: T1, Alkaline phosphatase, tissue-nonspecific isozyme (Rattus norvegicus); test: Inhibitory activity of Alkaline phosphatase was determined at concentration of 10e-8 M using p-nitrophenylphosphate as the substrate; summary of the method: as §3
[13] = molecular target: T1, Alkaline phosphatase, tissue-nonspecific isozyme (Rattus norvegicus); test: Inhibitory activity of Alkaline phosphatase was determined at concentration of 10e-9 M using p-nitrophenylphosphate as the substrate; summary of the method: as §3

Row | Structure (SMILES) | Proliferation [1] [%] | Proliferation [2] [%] | Proliferation [3] [%] | Proliferation [4] [%] | inhibition at 0.1 µM [5] [%] | further results
1 | COc1cccc(C(=O)NCCC(O)(P(=O)([O-])O)P(=O)([O-])O)c1.[Na+].[Na+] | 8.9 | 7.1 | -5.5 | 0.6 | 26.9 | –
2 | COc1cc([N+](=O)[O-])cc(C(=O)NCCC(O)(P(=O)([O-])O)P(=O)([O-])O)c1OC.[Na+].[Na+] | 17.7 | -1.5 | 21.4 | -0.8 | 64.4 | –
3 | COc1cccc(C(=O)NCCC(O)(P(=O)([O-])O)P(=O)([O-])O)c1OC.[Na+].[Na+] | 35.2 | 47.4 | 74.4 | 26.6 | 68.1 | Activity [6]: 11.7; Activity [7]: 8.63; Activity [8]: 4.73; Activity [9]: 4.07; Activity [10]: 3.6; Activity [11]: 2.15; Activity [12]: 0.75; Activity [13]: 0.56
4 | Cc1ccccc1C(=O)NCCCCCC(O)(P(=O)(O)O)P(=O)(O)O | – | – | – | – | 9.4 | –
5 | Cc1ccc(C(=O)NCCC(O)(P(=O)(O)O)P(=O)(O)O)cc1 | – | – | – | – | 30.4 | –
6 | Cc1ccccc1C(=O)NCCCC(O)(P(=O)(O)O)P(=O)(O)O | – | – | – | – | 30.3 | –
7 | COc1ccc(C(=O)NCCCCCC(O)(P(=O)(O)O)P(=O)(O)O)cc1 | – | – | – | – | 39 | –
8 | O=C(NCCCCCC(O)(P(=O)(O)O)P(=O)(O)O)c1cccc(Cl)c1 | – | – | – | – | 15.9 | –
9 | O=C(NCCC(O)(P(=O)(O)O)P(=O)(O)O)c1ccccc1 | – | – | – | – | 9.5 | –
10 | O=C(NCCC(O)(P(=O)([O-])O)P(=O)([O-])O)c1ccc2c(c1)OCO2.[Na+].[Na+] | 9.3 | -8.3 | -7.3 | -0.2 | 60.2 | –
11 | O=C(NCCCC(O)(P(=O)(O)O)P(=O)(O)O)c1ccccc1 | – | – | – | – | 35.6 | –
12 | COc1cccc(C(=O)NCCCC(O)(P(=O)([O-])O)P(=O)([O-])O)c1.[Na+].[Na+] | 0.7 | -5.5 | -12.4 | 3.7 | 34.2 | –
